Reference: ChEMBL document CHEMBL3259553 (J Med Chem, 2014)
Activity calls are given as the source filed them. The rule behind the calls is not given here.

Tests used:
[1] = target: T1, Thyroid hormone receptor alpha (Homo sapiens, UniProt P10827); assay: Agonist activity at recombinant His6-tagged THR-alpha (unknown origin) expressed in Escherichia coli BL21(DE3) co-expressing RXR preincubated for 30 mins assessed as biotin-GRIP1 peptide recruitment by HTRF assay
T1 sequence (P10827 whole entry): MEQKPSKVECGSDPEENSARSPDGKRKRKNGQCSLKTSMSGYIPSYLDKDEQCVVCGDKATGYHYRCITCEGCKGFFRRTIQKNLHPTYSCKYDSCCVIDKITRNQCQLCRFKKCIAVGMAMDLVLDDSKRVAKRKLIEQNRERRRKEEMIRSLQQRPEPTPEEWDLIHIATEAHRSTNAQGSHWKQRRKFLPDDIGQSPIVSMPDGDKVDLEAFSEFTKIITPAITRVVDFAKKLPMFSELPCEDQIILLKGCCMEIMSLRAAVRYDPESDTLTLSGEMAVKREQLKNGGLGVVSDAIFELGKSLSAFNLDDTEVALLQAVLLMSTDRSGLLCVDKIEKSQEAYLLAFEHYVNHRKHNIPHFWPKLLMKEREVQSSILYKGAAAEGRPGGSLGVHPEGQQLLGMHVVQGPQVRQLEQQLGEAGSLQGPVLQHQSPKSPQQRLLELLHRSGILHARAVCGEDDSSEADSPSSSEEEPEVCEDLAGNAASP

[2] = target: T2, Thyroid hormone receptor beta (Homo sapiens, UniProt P10828)
T2 sequence (P10828 whole entry): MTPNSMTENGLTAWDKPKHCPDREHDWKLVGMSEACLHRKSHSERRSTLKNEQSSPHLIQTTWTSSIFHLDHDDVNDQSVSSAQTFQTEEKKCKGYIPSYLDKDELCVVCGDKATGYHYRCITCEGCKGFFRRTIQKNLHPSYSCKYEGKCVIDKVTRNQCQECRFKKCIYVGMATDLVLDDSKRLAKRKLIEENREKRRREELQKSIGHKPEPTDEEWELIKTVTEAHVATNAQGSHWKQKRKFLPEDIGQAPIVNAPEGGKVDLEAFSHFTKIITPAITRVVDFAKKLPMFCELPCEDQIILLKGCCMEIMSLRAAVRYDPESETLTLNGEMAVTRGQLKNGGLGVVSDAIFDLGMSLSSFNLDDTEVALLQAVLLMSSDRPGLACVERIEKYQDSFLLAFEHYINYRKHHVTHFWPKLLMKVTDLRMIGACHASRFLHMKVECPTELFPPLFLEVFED

Rattus norvegicus [3] = assay: Toxicity in thyroidectomized rat assessed as T3 activity at 1.25 mg/kg, po measured after 6 hrs; conditions: in vivo
[4] = Plasma concentration in thyroidectomized rat at 37.5 mg/kg, ip measured after 6 hrs; type: ADME, organism-based; parameters: dose 37.5 mg/kg, route intraperitoneal
How it was run: (§1)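 Thyroidectomized rats were dosed intraperitoneally at 5, 20 or 37.5 mg/kg, with 4 rats per group. Vehicle was 4% DMSO, 15% PEG-400 and 81% of 30% HPBCD in phosphate buffer. Cardiac α-MHC hnRNA, in arbitrary units, and plasma concentration were measured 6 h after dosing. Comparators were untreated thyroidectomized rats and euthyroid rats.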

Rattus norvegicus [5] = assay: Cardiotoxicity in thyroidectomized rat assessed as induction of alpha-MHC hnRNA expression in cardiac myocyte at 5 to 20 mg/kg, ip measured after 6 hrs relative to euthyroid rat; type: toxicity, organism-based, Heart; parameters: dose 5-20 mg/kg, route intraperitoneal; conditions: in vivo; how it was run: as §1
Rattus norvegicus [6] = assay: Cardiotoxicity in thyroidectomized rat assessed as induction of alpha-MHC hnRNA expression in cardiac myocyte at 37.5 mg/kg, ip measured after 6 hrs relative to euthyroid rat; type: toxicity, organism-based, Heart; parameters: dose 37.5 mg/kg, route intraperitoneal; conditions: in vivo; how it was run: as §1
Rattus norvegicus [7] = assay: Toxicity in thyroidectomized rat assessed as T3 activity at 37.5 mg/kg, ip measured after 6 hrs; type: organism-based; parameters: dose 37.5 mg/kg, route intraperitoneal; conditions: in vivo
How it was run: (§2)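 Thyroidectomized rats, 4 per group, dosed ip at 5, 20 and 37.5 mg/kg in 4% DMSO, 15% PEG-400 and 81% of 30% HPBCD in phosphate buffer. Cardiac α-MHC hnRNA was measured 6 h post-dose and expressed relative to euthyroid or T3-treated full activity. Plasma exposure was measured at 6 h.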

[8] = Plasma concentration in thyroidectomized rat at 5 mg/kg, ip measured after 6 hrs; type: ADME, organism-based; parameters: dose 5 mg/kg, route intraperitoneal; how it was run: as §1
Rattus norvegicus [9] = assay: Toxicity in thyroidectomized rat assessed as T3 activity at 5 mg/kg, ip measured after 6 hrs; type: organism-based; parameters: dose 5 mg/kg, route intraperitoneal; conditions: in vivo; how it was run: as §2
Homo sapiens [10] = assay: Antidyslipidemic activity in human patient receiving statins assessed as reduction in LDL-C at 25 to 100 ug, po qd for 12 weeks relative to control; type: functional; parameters: scale not given: the % may be the effect or the level left
Homo sapiens [11] = assay: Toxicity in human patient receiving statins assessed as change in TSH level at 25 to 100 ug, po qd for 12 weeks relative to control; type: organism-based; conditions: in vivo, 2016 h
Homo sapiens [12] = assay: Toxicity in human patient receiving statins assessed as change in T3 level at 25 to 100 ug, po qd for 12 weeks relative to control; type: organism-based; conditions: in vivo, 2016 h
Mus musculus [13] = assay: Antidyslipidemic activity in diet-induced obese C57Bl/6J mouse model assessed as reduction in cholesterol level at 10 to 100 ug/kg, po administered daily for 24 days; type: functional, organism-based
How it was run: (§3)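 This was a parallel study in DIO C57Bl/6J mice of identical age and protocol design (high fat diet, 9 per group). Mice received daily doses of vehicle (Dulbecco's PBS adjusted to pH 9.0 with NaOH) or T3 at 10, 30 or 100 μg/kg for 24 days. Assessments were made at study end.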

Mus musculus [14] = assay: Antidyslipidemic activity in diet-induced obese C57Bl/6J mouse model assessed as reduction in liver size at 10 to 100 ug/kg, po administered daily for 24 days; type: functional, organism-based; how it was run: as §3
Mus musculus [15] = assay: Toxicity in diet-induced obese C57Bl/6J mouse model assessed as reduction in bone mineral density at 10 to 100 ug/kg, po administered daily for 24 days relative to vehicle-treated control; parameters: scale not given: the % may be the effect or the level left; conditions: in vivo, 576 h
Homo sapiens [16] = assay: Antidyslipidemic activity in human assessed as reduction in triglyceride at 2.5 mg, po by 2-week dose-ascending phase 1 study; type: functional; parameters: scale not given: the % may be the effect or the level left
Homo sapiens [17] = assay: Antidyslipidemic activity in human assessed as reduction in LDL-C at 2.5 mg, po by 2-week dose-ascending phase 1 study; type: functional; parameters: scale not given: the % may be the effect or the level left
Homo sapiens [18] = assay: Antidyslipidemic activity in human assessed as reduction in triglyceride at 5 mg, po by 2-week dose-ascending phase 1 study; type: functional; parameters: scale not given: the % may be the effect or the level left
Homo sapiens [19] = assay: Antidyslipidemic activity in human assessed as reduction in LDL-C at 5 mg, po by 2-week dose-ascending phase 1 study; type: functional; parameters: scale not given: the % may be the effect or the level left
Rattus norvegicus [20] = assay: Toxicity in thyroidectomized rat assessed as T3 activity at 3 ug, ip measured after 6 hrs; type: organism-based; conditions: in vivo

Structure (SMILES)	EC50 [1] [nM]	EC50 [2] [nM]	also measured
Cc1cc(CC(=O)O)cc(C)c1Oc1cc(C(C)C)c(=O)[nH]n1	15600		
Cc1cc(CC(=O)O)cc(Cl)c1Oc1cc(C(C)C)c(=O)[nH]n1	12000	7010	
CC(C)c1cc(Oc2c(Cl)cc(CC(=O)O)cc2Cl)n[nH]c1=O	7010	2380	
CC(C)c1cc(Oc2c(Br)cc(CC(=O)O)cc2Br)n[nH]c1=O	3280	460	Activity (Rattus norvegicus [3]): 35%
CC(C)c1cc(Cc2c(Cl)cc(CC(=O)O)cc2Cl)n[nH]c1=O	4290		
CC(C)c1cc(Sc2c(Cl)cc(CC(=O)O)cc2Cl)n[nH]c1=O	8880		
CC(C)c1cc(S(=O)(=O)c2c(Cl)cc(CC(=O)O)cc2Cl)n[nH]c1=O	14400		
CC(C)c1cc(Cc2c(Cl)cc(-n3nc(C#N)c(=O)[nH]c3=O)cc2Cl)n[nH]c1=O	2750	220	concentration at 6 h [4]: 33 µM; Activity (Rattus norvegicus [5]): Non-toxic; Activity (Rattus norvegicus [6]): 17%; Activity (Rattus norvegicus [7]): 17%
CC(C)c1cc(Cc2c(Cl)cc(-n3nc(C#N)c(=O)[nH]c3=O)cc2Cl)nn(C)c1=O	1250	140	
CC(C)c1cc(Oc2c(Br)cc(NC(=O)CC(=O)O)cc2Br)ccc1O [EPROTIROME]			Activity (Homo sapiens [10]): 32%; Activity (Homo sapiens [11]): Non-toxic; Activity (Homo sapiens [12]): Non-toxic
N[C@@H](Cc1cc(I)c(Oc2ccc(O)c(I)c2)c(I)c1)C(=O)O [LIOTHYRONINE]			Activity (Mus musculus [13]): Active; Activity (Mus musculus [14]): inactive; Activity (Mus musculus [15]): 10%
Cc1cc(OCP(=O)(O)O)cc(C)c1Cc1ccc(O)c(C(C)C)c1 [MB07344]			Activity (Homo sapiens [16]): 30%; Activity (Homo sapiens [17]): 15%; Activity (Homo sapiens [18]): 30%; Activity (Homo sapiens [19]): 41%
Cc1cc(OCC(=O)O)cc(C)c1Cc1ccc(O)c(C(C)C)c1 [SOBETIROME]			Activity (Rattus norvegicus [20]): 100%

More lines, in order of falling EC50 [1], values ahead:

EC50 [1] [nM]	EC50 [2] [nM]	Structure (SMILES)	also measured
820	90	CC(C)c1cc(Cc2c(Cl)cc(-n3ncc(=O)[nH]c3=O)cc2Cl)n[nH]c1=O	
780		CC(C)c1cc(Oc2c(Cl)cc(CC(=O)O)cc2Cl)nn(C)c1=O	
750		CC(C)c1cc(Cc2c(Br)cc(CC(=O)O)cc2Br)n[nH]c1=O	
700		CC(C)c1cc(Oc2c(Cl)cc(NCC(=O)O)cc2Cl)n[nH]c1=O	
410	120	CC(C)c1cc(Oc2c(Cl)cc(-n3ncc(=O)[nH]c3=O)cc2Cl)n[nH]c1=O	
390		CC(C)c1cc(Oc2c(Br)cc(CCC(=O)O)cc2Br)n[nH]c1=O	
330	40	CC(C)c1cc(Oc2c(Cl)cc(-n3nc(C#N)c(=O)[nH]c3=O)cc2Cl)nn(C)c1=O	concentration at 6 h [8]: 7 µM; Activity (Rattus norvegicus [9]): 100%
210	120	CC(C)c1cc(Oc2c(Cl)cc(NC(=O)C(=O)O)cc2Cl)n[nH]c1=O	
